# In paper PMC10763047 (Chemical Science, 2023):
# Key:
# p110α [1] = target: p110α (Homo sapiens, UniProt P42336, E545K); test: Western blot of p110α degradation in MCF7 cells; type: cell-based; conditions: pretreatment before WJ112-14
# In short: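 MCF7 cells (p110α E545K) were exposed to test compound for 6 h, or 6 h and 24 h in some runs. Integrated PI3Kα western blot signals were normalised to α-tubulin and DMSO. SD came from biological triplicates at selected concentrations. Mechanistic runs used pretreatment with bortezomib, MLN4924 or TAK-243, a glutarimide-methylated CRBN-binding-dead analogue, and washout to follow p110α recovery.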
# p110α [2] = test: Western blot of p110α degradation in a panel of cell lines; type: cell-based; conditions: MCF7 and T47D cell lines
# p110α (Homo sapiens, UniProt P42336, E545K), sequence (P42336 whole entry E545K): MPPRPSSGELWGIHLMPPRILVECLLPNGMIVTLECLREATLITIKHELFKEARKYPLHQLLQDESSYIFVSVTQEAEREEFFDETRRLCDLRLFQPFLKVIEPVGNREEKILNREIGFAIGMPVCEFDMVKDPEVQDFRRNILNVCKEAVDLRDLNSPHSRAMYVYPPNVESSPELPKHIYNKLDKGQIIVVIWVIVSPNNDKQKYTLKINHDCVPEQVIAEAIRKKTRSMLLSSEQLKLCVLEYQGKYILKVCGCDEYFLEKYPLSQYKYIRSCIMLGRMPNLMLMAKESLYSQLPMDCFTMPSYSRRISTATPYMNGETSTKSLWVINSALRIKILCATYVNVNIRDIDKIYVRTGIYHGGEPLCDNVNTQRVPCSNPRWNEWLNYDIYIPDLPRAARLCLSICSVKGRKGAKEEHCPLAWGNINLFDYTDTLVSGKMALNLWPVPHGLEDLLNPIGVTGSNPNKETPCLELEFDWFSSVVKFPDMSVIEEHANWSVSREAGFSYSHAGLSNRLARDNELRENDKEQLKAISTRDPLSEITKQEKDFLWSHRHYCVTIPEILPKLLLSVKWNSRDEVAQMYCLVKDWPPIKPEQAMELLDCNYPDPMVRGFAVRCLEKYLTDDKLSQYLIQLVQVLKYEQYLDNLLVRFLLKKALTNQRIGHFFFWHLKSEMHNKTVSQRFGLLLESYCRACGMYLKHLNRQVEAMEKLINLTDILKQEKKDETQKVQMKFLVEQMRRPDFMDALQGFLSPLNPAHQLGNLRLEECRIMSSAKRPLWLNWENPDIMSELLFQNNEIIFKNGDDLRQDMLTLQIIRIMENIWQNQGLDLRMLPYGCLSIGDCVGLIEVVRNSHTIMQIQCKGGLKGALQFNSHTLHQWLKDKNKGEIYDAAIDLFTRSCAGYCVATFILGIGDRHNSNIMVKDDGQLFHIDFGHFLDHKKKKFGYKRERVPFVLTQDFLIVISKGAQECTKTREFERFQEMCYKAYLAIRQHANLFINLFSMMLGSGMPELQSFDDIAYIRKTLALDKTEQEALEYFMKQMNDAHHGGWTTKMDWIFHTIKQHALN
# p110α (Homo sapiens, UniProt P42336, E545K), sequence (P27986 whole entry partner): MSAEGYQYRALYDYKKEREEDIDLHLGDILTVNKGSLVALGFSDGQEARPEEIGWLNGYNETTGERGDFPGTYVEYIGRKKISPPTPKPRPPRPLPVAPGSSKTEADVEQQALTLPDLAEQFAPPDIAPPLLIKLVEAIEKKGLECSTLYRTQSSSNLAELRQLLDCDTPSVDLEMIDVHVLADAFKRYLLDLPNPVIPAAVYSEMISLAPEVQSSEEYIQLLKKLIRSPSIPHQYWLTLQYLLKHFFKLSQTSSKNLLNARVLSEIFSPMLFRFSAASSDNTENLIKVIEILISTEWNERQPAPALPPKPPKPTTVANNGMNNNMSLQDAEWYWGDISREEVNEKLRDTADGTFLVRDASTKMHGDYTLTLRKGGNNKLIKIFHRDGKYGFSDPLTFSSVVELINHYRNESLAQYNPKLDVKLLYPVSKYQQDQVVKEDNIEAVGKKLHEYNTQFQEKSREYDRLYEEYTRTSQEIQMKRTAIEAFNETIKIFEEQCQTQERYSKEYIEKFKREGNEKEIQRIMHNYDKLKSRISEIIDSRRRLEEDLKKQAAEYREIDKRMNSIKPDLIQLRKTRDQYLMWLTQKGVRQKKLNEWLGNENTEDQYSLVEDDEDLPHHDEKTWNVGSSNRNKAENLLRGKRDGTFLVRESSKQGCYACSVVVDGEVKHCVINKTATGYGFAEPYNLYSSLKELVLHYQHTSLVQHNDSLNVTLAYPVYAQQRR
Compound,rescue of p110α from WJ112-14 degradation by pretreatment (p110α [1]),p110α degradation (p110α [2])
Cc1nc(-c2cn3c(n2)-c2ccc(-c4cnn(C(C)(C)C(N)=O)c4)cc2OCC3)n(C(C)C)n1 [taselisib],–,inactive
NS(=O)(=O)OC[C@H]1C[C@@H](Nc2ccnc3cc(-c4cccc(SC(F)(F)F)c4)nn23)[C@H](O)[C@@H]1O [TAK-243],full rescue of p110α,–
NS(=O)(=O)OC[C@@H]1C[C@@H](n2ccc3c(N[C@H]4CCc5ccccc54)ncnc32)C[C@@H]1O [MLN4924],full rescue of p110α,–

# Further lines, with some results ahead:
rescue of p110α from WJ112-14 degradation by pretreatment (p110α [1]),Compound,p110α degradation (p110α [2])
rescue of p110α,Nc1cccc2c1C(=O)N(C1CCC(=O)NC1=O)C2=O (centres unmarked) [pomalidomide],–
full rescue of p110α,CC(C)C[C@H](NC(=O)[C@H](Cc1ccccc1)NC(=O)c1cnccn1)B(O)O [bortezomib],–
